{
  "source": "ChEMBL document CHEMBL3632511",
  "about": "“Oxopyrido[2,3-d]pyrimidines as Covalent L858R/T790M Mutant Selective Epidermal Growth Factor Receptor (EGFR) Inhibitors” (ACS Med Chem Lett, 2015)",
  "key": {"[1]": {"biological_target": "T1, Epidermal growth factor receptor (Homo sapiens, UniProt P00533)", "T1 sequence (P00533 whole entry)": "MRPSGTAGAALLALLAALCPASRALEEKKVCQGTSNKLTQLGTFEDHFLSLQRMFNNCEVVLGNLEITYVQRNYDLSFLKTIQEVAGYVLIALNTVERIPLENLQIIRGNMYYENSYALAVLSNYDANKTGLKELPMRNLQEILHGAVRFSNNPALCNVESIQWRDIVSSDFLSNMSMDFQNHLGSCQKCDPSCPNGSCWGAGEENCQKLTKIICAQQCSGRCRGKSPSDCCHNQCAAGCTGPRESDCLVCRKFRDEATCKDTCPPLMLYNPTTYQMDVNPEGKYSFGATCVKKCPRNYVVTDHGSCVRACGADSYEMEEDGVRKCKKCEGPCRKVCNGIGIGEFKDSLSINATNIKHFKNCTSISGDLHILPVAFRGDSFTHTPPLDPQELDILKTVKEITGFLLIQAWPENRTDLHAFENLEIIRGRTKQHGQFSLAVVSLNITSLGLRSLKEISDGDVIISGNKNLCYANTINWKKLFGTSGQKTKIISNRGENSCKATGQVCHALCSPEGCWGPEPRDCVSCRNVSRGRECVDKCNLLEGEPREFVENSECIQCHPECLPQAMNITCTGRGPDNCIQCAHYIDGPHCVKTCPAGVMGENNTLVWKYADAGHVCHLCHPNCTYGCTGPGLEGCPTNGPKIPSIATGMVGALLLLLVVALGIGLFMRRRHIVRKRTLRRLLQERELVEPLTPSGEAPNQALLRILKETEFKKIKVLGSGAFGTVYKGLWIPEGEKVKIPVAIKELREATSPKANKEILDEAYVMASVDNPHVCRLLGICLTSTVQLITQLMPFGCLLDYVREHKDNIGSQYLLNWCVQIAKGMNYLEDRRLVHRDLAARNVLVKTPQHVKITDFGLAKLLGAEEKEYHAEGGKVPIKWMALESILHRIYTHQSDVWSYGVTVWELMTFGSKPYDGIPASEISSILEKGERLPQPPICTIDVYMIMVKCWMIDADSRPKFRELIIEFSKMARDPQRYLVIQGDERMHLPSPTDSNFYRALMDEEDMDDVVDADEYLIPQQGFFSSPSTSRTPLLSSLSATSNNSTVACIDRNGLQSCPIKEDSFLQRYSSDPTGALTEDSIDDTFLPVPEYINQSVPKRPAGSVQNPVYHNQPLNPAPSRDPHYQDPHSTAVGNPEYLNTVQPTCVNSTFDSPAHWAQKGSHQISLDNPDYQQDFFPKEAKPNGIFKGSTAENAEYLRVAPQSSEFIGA", "test": "Binding affinity to wild type EGFR (unknown origin)"}, "[2]": {"biological_target": "T2, Epidermal growth factor receptor (Homo sapiens, UniProt P00533, L858R/T790M)", "T2 sequence (P00533 25-1210 T790M/L858R limits assumed)": "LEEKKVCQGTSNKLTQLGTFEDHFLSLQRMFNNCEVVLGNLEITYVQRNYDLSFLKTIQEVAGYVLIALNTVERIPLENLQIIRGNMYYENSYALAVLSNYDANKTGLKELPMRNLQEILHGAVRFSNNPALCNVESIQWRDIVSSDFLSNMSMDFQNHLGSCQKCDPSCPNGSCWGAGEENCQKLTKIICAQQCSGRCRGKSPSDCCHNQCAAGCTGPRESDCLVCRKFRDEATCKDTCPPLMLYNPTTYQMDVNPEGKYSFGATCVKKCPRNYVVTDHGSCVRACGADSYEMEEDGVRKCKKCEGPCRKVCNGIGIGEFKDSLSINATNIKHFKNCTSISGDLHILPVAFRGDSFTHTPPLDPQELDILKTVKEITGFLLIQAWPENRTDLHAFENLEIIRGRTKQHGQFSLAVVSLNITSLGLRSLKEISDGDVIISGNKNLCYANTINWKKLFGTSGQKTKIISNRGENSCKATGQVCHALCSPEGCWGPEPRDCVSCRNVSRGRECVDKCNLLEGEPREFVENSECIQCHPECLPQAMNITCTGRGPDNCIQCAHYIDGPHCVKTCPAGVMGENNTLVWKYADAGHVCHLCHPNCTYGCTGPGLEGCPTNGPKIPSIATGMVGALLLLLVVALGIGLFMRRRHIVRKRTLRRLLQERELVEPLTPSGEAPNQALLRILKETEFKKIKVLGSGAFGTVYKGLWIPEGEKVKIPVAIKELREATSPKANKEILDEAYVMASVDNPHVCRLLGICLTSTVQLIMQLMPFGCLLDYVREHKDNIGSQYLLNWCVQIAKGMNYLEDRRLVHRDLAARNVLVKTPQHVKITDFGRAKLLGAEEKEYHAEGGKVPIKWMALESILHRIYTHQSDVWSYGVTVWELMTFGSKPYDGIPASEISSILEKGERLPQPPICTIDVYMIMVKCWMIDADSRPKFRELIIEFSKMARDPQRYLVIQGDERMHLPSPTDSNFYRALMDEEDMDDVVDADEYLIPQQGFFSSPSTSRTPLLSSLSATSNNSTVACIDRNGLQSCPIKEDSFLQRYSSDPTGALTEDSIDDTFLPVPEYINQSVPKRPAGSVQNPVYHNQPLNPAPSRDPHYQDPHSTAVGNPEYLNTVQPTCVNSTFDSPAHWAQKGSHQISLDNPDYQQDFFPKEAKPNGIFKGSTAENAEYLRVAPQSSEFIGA", "test": "Binding affinity to EGFR T790M/L858R double mutant (unknown origin)", "assay_type": "protein assay"}, "[3]": {"test": "Volume of distribution at steady state in Sprague-Dawley rat at 1 mg/kg, iv", "assay_type": "ADME, organism-based", "conditions": "in vivo, read-out: Vdss", "procedure,_shortened": "(§1)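 Male Sprague Dawley rats, 3 animals per route; mean values. IV dose 1 mg/kg as a DMSO solution. Oral dose 10 mg/kg, in one of three vehicles by compound: 1% Pluronic F68/2% HPMC/15% HPBCD/82% water–methanesulfonic acid pH 4.5; 20% HPBCD/80% water–methanesulfonic acid pH 4.0; or 1% Pluronic F68/2% HPMC/97% water–methanesulfonic acid pH 4.0.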"}, "[4]": {"test": "Half life in Sprague-Dawley rat at 1 mg/kg, iv", "assay_type": "ADME, organism-based", "conditions": "in vivo", "procedure,_shortened": "as §1"}, "Rattus norvegicus [5]": {"system": "Rattus norvegicus", "test": "Oral bioavailability in Sprague-Dawley rat at 10 mg/kg", "assay_type": "ADME, organism-based", "conditions": "in vivo", "procedure,_shortened": "as §1"}, "Mus musculus": {"system": "Mus musculus", "test": "In vivo inhibition of EGFR L858R/T790M double mutant phosphorylation in human NCI-H1975 cells xenografted in athymic nude mouse at 30 mg/kg, po measured at 4 hrs by mesoscale multiplex assay relative to control", "assay_type": "functional", "procedure,_shortened": "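Female athymic nude mice carried matrigel plugs holding 5 x 10⁶ H1975 cells, n = 3 per group. Control or compound given at 30 mg/kg po. Plugs and plasma taken 4 h after dosing. p-EGFR in plug measured by quantitative MSD assay, given as % p-EGFR/PRAS40 vs control.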"}, "Rattus norvegicus [6]": {"system": "Rattus norvegicus", "test": "AUC (0 to infinity) in Sprague-Dawley rat at 10 mg/kg, po", "assay_type": "ADME, organism-based", "set-up": "dose 10 mg/kg, route oral, time infinity", "conditions": "in vivo", "procedure,_shortened": "as §1"}, "Rattus norvegicus [7]": {"system": "Rattus norvegicus", "test": "Clearance in Sprague-Dawley rat at 1 mg/kg, iv", "assay_type": "ADME, organism-based", "conditions": "in vivo", "procedure,_shortened": "as §1"}, "[8]": {"biological_target": "T2, Epidermal growth factor receptor", "test": "Inhibition of EGFR L858R/T790M double mutant phosphorylation in human NCI-H1975 cells after 60 mins by mesoscale multiplex assay", "assay_type": "cell-based"}, "A-431": {"system": "A-431", "test": "Cytotoxicity against human A431 cells expressing wild-type EGFR assessed as inhibition of cell proliferation after 72 hrs by CellTiter-Glo assay", "assay_type": "cell-based", "conditions": "A-431, 72 h"}, "[9]": {"biological_target": "T1, Epidermal growth factor receptor", "test": "Inhibition of wild type EGFR phosphorylation in human A431 cells after 60 mins by mesoscale multiplex assay", "assay_type": "cell-based, A-431"}, "[10]": {"test": "Cytotoxicity against human HCC827 cells harboring EGFR 746 to 750 deletion mutant assessed as inhibition of cell proliferation after 72 hrs by CellTiter-Glo assay", "assay_type": "functional, cell-based", "conditions": "HCC827, 72 h"}, "NCI-H1975 [11]": {"system": "NCI-H1975", "test": "Cytotoxicity against human NCI-H1975 cells harboring EGFR L858R/T790M double mutant assessed as inhibition of cell proliferation after 72 hrs by CellTiter-Glo assay", "assay_type": "functional, cell-based", "conditions": "NCI-H1975, 72 h"}, "Rattus norvegicus [12]": {"organism": "Rattus norvegicus", "test": "Hepatobiliary toxicity in Sprague-Dawley rat measured for 4 days", "assay_type": "organism-based", "conditions": "in vivo, 96 h"}, "NCI-H1975 [13]": {"system": "NCI-H1975", "test": "Antitumor activity against human NCI-H1975 cells xenografted in athymic nude mouse assessed as tumor growth inhibition at 30 mg/kg, po qd administered for 2 weeks started on day 6 post tumor implantation measured on day 19 relative to control", "assay_type": "functional"}, "[14]": {"biological_target": "Epidermal growth factor receptor (Homo sapiens, UniProt P00533, 746-750DEL)", "sequence (P00533 whole entry, looked up, stated change not applied)": "as the sequence (P00533 whole entry) above", "test": "Inhibition of EGFR 746 to 750 deletion mutant phosphorylation in human HCC827 cells after 60 mins by mesoscale multiplex assay", "assay_type": "cell-based"}},
  "note": "The source made the active and inactive calls. No cut-off for these calls is given here.",
  "data": [
    {"smiles": "C=CC(=O)Nc1cccc(-n2c3nc(Nc4ccc(N5CCC(N(C)C)CC5)cc4OC)ncc3c(=O)n3ccnc23)c1", "values": [
      {"measurement": "Kd", "setting": "[1]", "result": 310, "unit": "nM"},
      {"measurement": "Kd", "setting": "[2]", "result": 2.6, "unit": "nM"}
    ]},
    {"smiles": "C=CC(=O)Nc1cccc(-n2c(=O)cc(C)c3cnc(Nc4ccc(N(C)CCN(C)C)cc4OC)nc32)c1", "values": [
      {"measurement": "Vd", "setting": "[3]", "result": 20, "unit": "L/kg"},
      {"measurement": "half-life", "setting": "[4]", "result": 2.6, "unit": "h"},
      {"measurement": "F", "setting": "Rattus norvegicus [5]", "result": 21, "unit": "%"},
      {"measurement": "inhibition in vivo at 30 mg/kg", "setting": "Mus musculus", "result": 80, "unit": "%"},
      {"measurement": "AUC", "setting": "Rattus norvegicus [6]", "result": 0.16, "unit": "µM·h"},
      {"measurement": "CL", "setting": "Rattus norvegicus [7]", "result": 128, "unit": "mL/min/kg"},
      {"measurement": "IC50", "setting": "[8]", "result": 6, "unit": "nM"},
      {"measurement": "IC50", "setting": "A-431", "result": "> 1000", "unit": "nM"},
      {"measurement": "IC50", "setting": "[9]", "result": 521, "unit": "nM"},
      {"measurement": "IC50", "setting": "[10]", "result": 22, "unit": "nM"},
      {"measurement": "IC50", "setting": "NCI-H1975 [11]", "result": 8, "unit": "nM"},
      {"measurement": "Activity", "setting": "Rattus norvegicus [12]", "result": "Non-toxic"},
      {"measurement": "TGI", "setting": "NCI-H1975 [13]", "result": "Active"},
      {"measurement": "IC50", "setting": "[14]", "result": 12, "unit": "nM"}
    ]},
    {"smiles": "C=CC(=O)Nc1cccc(-n2c(=O)cc(C)c3cnc(Nc4ccc(C5CCN(C)CC5)cc4OC)nc32)c1", "values": [
      {"measurement": "IC50", "setting": "[10]", "result": 33, "unit": "nM"},
      {"measurement": "IC50", "setting": "NCI-H1975 [11]", "result": 4, "unit": "nM"}
    ]}
  ]
}
